We go through 19 molecules from ChEMBL document CHEMBL2311400, “Synthesis and biological evaluation of 4-(aminomethyl)-1-hydroxypyrazole analogues of muscimol as γ-aminobutyric acid(a) receptor agonists” (J Med Chem, 2013).

Each structure is given as a SMILES string. Activity calls are given as the source filed them. The rule behind the calls is not given here.

Experiment [1] concerns the target T1, GABA-A receptor; alpha-1/beta-2/gamma-2 (Homo sapiens, UniProt P14867+P18507+P47870).
T1 sequence (P14867 whole entry): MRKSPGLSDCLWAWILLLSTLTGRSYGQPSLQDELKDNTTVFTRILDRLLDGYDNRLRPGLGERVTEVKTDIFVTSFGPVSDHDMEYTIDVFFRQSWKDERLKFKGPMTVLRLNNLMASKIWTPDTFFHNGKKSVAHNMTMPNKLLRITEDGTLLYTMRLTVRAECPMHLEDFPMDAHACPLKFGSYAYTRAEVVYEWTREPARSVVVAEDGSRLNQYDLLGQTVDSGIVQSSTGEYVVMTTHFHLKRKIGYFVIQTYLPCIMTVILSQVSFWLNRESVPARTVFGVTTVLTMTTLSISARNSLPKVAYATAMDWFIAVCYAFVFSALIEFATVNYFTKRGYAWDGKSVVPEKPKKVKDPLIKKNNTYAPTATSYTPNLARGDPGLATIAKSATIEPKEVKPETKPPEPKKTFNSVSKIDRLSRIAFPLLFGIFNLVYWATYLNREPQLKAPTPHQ
T1 sequence (P47870 whole entry): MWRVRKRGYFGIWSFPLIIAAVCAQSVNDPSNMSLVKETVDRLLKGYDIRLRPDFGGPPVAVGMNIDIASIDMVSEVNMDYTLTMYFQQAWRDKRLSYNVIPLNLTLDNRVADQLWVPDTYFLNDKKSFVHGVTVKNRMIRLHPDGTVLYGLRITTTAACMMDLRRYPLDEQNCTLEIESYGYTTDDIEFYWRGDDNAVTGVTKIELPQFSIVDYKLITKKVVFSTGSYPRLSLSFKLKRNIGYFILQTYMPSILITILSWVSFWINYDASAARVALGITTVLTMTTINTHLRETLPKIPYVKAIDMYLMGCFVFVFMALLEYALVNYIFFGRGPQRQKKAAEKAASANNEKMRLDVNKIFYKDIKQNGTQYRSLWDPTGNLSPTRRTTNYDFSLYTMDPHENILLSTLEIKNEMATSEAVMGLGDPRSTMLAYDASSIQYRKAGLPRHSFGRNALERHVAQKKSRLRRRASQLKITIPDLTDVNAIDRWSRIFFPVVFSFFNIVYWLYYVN
T1 sequence (P18507 whole entry): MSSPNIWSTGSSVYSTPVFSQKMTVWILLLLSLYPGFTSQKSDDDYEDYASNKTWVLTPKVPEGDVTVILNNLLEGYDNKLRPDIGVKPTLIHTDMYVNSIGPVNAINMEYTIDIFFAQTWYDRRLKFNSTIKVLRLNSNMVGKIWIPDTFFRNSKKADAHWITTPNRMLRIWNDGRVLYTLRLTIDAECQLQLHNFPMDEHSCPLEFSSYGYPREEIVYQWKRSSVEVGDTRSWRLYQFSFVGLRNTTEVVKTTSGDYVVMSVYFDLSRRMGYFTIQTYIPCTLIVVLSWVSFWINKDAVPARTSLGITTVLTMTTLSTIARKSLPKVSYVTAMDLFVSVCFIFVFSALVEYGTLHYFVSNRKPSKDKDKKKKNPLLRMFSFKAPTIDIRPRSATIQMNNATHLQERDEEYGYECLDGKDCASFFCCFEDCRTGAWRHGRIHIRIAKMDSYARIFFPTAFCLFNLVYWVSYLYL
Description: Agonist activity at human GABAA alpha1beta2gamma2S receptor expressed in TSA201 cells after 1 min by FLIPR assay. It is filed as cell-based. The procedure, abridged:
(§1)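 tsA201 cells transfected with 1 μg α (1, 2, 3 or 5), 1 μg β2 and 3 μg γ2S cDNA (Polyfect). Cells replated onto poly-D-lysine plates and assayed 16–24 h later. Loaded with FMP blue dye in Krebs buffer pH 7.4 for 30 min at 37 °C.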

Experiment [2] is described as follows: Displacement of [3H]muscimol from GABAA receptor in rat synaptic membrane after 60 mins by scintillation counting analysis. It is filed as cell membranes. The procedure, abridged:
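Membranes from cortex and central hemispheres of male SPRD rat brains, washed repeatedly in 50 mM Tris-HCl pH 7.4. 70–80 μg protein per well incubated with [3H]muscimol. Separated by GF/C filtration with ice-cold buffer washes; bound radioactivity counted by scintillation. Nonspecific binding defined with 1.0 mM GABA.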
Background: In a radioligand displacement assay an active substance lowers the binding of a labelled ligand.

Experiment [3] concerns the target T1, GABA-A receptor; alpha-1/beta-2/gamma-2. Kind of experiment: Agonist activity at human GABAA alpha1beta2gamma2S receptor expressed in HEK293 cells by patch clamp electrophysiology assay. The format is cell-based.
The target in experiment [4] is T2, GABA-A receptor; alpha-1/beta-2/gamma-2 (Homo sapiens) (UniProt P14867+P47870+P18507). Description: Agonist activity at human GABAA alpha1beta2gamma2S receptor expressed in HEK293 cells by patch clamp electrophysiology assay relative to GABA. The format is cell-based. For orientation: The patch-clamp technique gives a direct electrical read-out from membranes.

Experiment [5] has as its target T3, Gamma-aminobutyric acid receptor subunit rho-1 (Homo sapiens, UniProt P24046). Kind of experiment: Agonist activity at human GABAA rho1 receptor expressed in TSA201 cells after 1 min by FLIPR assay. It is filed as cell-based. An outline of the steps: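 tsA201 cells transfected with 5 μg human ρ1 cDNA, then plated on poly-D-lysine plates for 16–24 h. Loaded with FLIPR membrane potential blue dye in Krebs buffer (pH 7.4), 30 min at 37 °C. Emission at 560 nm (excitation 530 nm) recorded before and up to 1 min after agonist addition. Curves fitted from ΔFU; duplicate, at least three times.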

Experiment [6] deals with T3, Gamma-aminobutyric acid receptor subunit rho-1. Description: Agonist activity at human GABAA rho1 receptor expressed in HEK293 cells at up to 300 uM by patch clamp electrophysiology assay. The format is cell-based.
Experiment [7] deals with T2, GABA-A receptor; alpha-1/beta-2/gamma-2 (Homo sapiens). Kind of experiment: Agonist activity at human GABAA alpha1beta2gamma2S receptor expressed in HEK293 cells at up to 300 uM by patch clamp electrophysiology assay. The format is cell-based.
Experiment [8] has the same target. Description: Agonist activity at human GABAA alpha1beta2gamma2S receptor expressed in TSA201 cells at 300 to 500 uM after 1 min by FLIPR assay. The format is cell-based.
For experiment [9], the target named is T3, Gamma-aminobutyric acid receptor subunit rho-1. Description: Agonist activity at human GABAA rho1 receptor expressed in TSA201 cells at 300 to 500 uM after 1 min by FLIPR assay. It is filed as cell-based.
Experiment [10] addresses T4, GABA A receptor alpha-3/beta-2/gamma-2 (Homo sapiens, UniProt P18507+P34903+P47870).
T4 sequence (P47870 whole entry): T1 sequence (P47870 whole entry)
T4 sequence (P18507 whole entry): T1 sequence (P18507 whole entry)
T4 sequence (P34903 whole entry): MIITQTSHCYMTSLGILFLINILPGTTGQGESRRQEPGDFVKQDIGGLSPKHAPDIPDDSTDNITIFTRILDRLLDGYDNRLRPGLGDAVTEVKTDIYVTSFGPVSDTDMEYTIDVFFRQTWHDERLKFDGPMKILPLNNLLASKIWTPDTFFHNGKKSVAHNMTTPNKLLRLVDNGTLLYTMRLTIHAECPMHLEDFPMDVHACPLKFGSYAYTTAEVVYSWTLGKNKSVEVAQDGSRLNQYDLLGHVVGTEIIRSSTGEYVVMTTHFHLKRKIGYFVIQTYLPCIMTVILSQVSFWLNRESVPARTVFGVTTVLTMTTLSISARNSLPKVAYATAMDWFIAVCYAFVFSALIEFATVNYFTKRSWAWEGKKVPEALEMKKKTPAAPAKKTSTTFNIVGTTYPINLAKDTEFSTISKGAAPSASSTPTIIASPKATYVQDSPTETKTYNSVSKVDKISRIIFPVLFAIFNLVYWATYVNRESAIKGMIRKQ
Description: Agonist activity at human GABAA alpha3beta2gamma2S receptor expressed in TSA201 cells after 1 min by FLIPR assay. The format is cell-based. An outline of the steps: as §1

A short description of experiment [11]: Agonist activity at human GABAA alpha5beta2gamma2S receptor expressed in TSA201 cells after 1 min by FLIPR assay. It is filed as cell-based. To be noted: tsA201, 1 min.
Experiment [12] concerns the target T5, GABA A receptor alpha-2/beta-2/gamma-2 (Homo sapiens, UniProt P18507+P47869+P47870).
T5 sequence (P47870 whole entry): T1 sequence (P47870 whole entry)
T5 sequence (P18507 whole entry): T1 sequence (P18507 whole entry)
T5 sequence (P47869 whole entry): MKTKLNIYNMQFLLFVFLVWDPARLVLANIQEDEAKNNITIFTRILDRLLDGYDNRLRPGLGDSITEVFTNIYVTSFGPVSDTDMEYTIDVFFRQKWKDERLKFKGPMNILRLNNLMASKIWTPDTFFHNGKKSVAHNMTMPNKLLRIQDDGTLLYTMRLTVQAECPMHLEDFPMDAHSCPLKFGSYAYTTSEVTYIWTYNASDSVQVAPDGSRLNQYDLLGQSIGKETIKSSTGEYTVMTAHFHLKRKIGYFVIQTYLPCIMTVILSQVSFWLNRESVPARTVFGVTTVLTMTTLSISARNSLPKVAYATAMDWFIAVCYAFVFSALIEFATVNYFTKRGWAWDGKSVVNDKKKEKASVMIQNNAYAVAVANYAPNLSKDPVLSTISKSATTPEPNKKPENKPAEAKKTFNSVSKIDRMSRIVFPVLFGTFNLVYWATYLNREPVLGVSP
Kind of experiment: Agonist activity at human GABAA alpha2beta2gamma2S receptor expressed in TSA201 cells after 1 min by FLIPR assay. The format is cell-based. An outline of the steps:
as §1

T3 sequence (P24046 whole entry): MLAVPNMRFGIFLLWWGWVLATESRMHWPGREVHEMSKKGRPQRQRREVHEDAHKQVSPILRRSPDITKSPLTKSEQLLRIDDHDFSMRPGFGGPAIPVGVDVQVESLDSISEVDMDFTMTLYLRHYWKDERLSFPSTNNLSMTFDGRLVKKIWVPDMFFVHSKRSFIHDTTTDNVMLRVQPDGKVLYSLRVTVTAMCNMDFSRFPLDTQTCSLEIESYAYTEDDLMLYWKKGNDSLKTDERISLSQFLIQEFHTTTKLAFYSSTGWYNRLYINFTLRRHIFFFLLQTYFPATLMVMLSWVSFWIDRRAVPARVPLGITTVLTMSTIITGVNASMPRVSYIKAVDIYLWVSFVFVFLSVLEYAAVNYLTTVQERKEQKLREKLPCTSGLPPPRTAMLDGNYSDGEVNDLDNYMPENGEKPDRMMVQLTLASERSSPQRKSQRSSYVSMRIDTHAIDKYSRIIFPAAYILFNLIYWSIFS

A word on the Ki: it is the equilibrium dissociation constant of an inhibitor or competing ligand from its target. Higher therefore signals a looser hold on the target. Regarding `Oc1noc2c1CCNC2` [GABOXADOL], the EC50 in [1] stood at 14 µM. This molecule also came in with a Ki in [2] of 0.16 µM.
With `NCc1cn(O)nc1N`, the Ki in experiment [2] was more than 100 µM.
By pKi is commonly meant the Ki on a negative log10 scale, so that one unit is a factor of ten. Consider `Cc1c(CN)cnn1O`, for which the figures for the EC50 in experiment [3], in experiment [1] and in experiment [5] were more than 10 µM, more than 500 µM and more than 500 µM, respectively. Moreover, the Rmax in experiment [4] is more than 64%. Further, the outcome in experiment [6] was inactive. The affinity in [2], expressed as Ki, was 15 µM. The molecule also returned a pKi in experiment [2] of 4.82.
`NCc1cn(O)nc1I` gave an EC50 in [1] of more than 500 µM. This molecule displayed an EC50 in experiment [5] of more than 500 µM. In addition, in [2], the Ki was 32 µM and the negative logarithm of the Ki (pKi) is listed as 4.5.
On to `Cc1c(O)noc1CN`, for which the result in [6] and in experiment [7] was inactive. Affinity in experiment [2] was put at a Ki of 54 µM. This molecule also came in with a pKi in experiment [2] of 4.28.
In turn, `On1ncc2c1CCNC2` registered an inhibitory constant (Ki) in [2] of more than 100 µM.
For `NCc1cnn(O)c1Br`, the EC50 in [3] is more than 100 µM. In addition, in [4], the Rmax was more than 23%. In addition, in experiment [6], the result was inactive. For the same molecule, in [2], the Ki stood at 2.8 µM and the pKi is 5.56.
On to `NCc1cn(O)nc1-c1ccccc1`, for which the EC50 in experiment [1] and in experiment [5] was more than 500 µM in each case. Further, in experiment [2], the Ki is more than 100 µM.
For `NCc1cn(O)nc1-c1ccc(-c2ccccc2)cc1`, the result in experiment [8] and in experiment [9] was inactive. Moreover, the EC50 is more than 300 µM in [1] and more than 500 µM in [5]. In [2], this molecule returned a Ki of 13 µM. In [2], this molecule displayed a pKi of 4.89.
On to `NCc1cn(O)nc1Cc1ccccc1`, for which, in experiment [2], the Ki is more than 100 µM.
With `CCc1nn(O)cc1CN`, the EC50 in [1] and in experiment [5] was more than 500 µM each time. In [2], the inhibition constant (Ki) was 94 µM. This molecule also showed a pKi in [2] of 4.03.
Turning to `NCc1cn(O)nc1-c1cccc(-c2ccccc2)c1`, the result in experiment [8] and in [9] was inactive. The EC50 in experiment [1] and in experiment [5] was more than 500 µM throughout. The molecule further showed a Ki in experiment [2] of 17 µM. Also, in experiment [2], the pKi was 4.81.
In turn, `NCc1cn(O)nc1CCc1ccncc1` had a Ki in experiment [2] of more than 100 µM.
As for `NCc1cnn(O)c1Cl`, the EC50 was more than 30 µM in experiment [3], 29 µM in experiment [1] and more than 500 µM in experiment [5]. The molecule also had an Rmax in experiment [4] of more than 72%. The result in experiment [6] was inactive. In experiment [2], this molecule gave a Ki of 0.63 µM. Also, the pKi in experiment [2] was 6.2.
Consider `NCc1cc(O)no1` [MUSCIMOL], for which the EC50 was 0.21 µM in experiment [10]; 0.054 µM in experiment [11] (read-out: EC50); 0.0537 µM in experiment [11] (read-out: pEC50 (converted)); 0.54 µM in [1]; 0.7 µM in experiment [5]; 0.41 µM in [12]. In addition, the affinity in experiment [2] corresponds to a Ki of 0.007 µM.
Turning to `Cc1nn(O)c(C)c1CN`, the Ki in experiment [2] is more than 100 µM.
`On1cc2c(n1)CCNC2` yielded a Ki in experiment [2] of more than 100 µM.
In experiment [2], `Cc1nn(O)cc1CN` had a Ki of 68 µM and a pKi of 4.16.
As to `NCc1cn(O)nc1CCc1ccccc1`, the Ki in [2] is more than 100 µM.
